17 compounds from ChEMBL document CHEMBL2321876 can be followed below.

The source made the active and inactive calls. No rule for the calls is given here. Bounds are passed on as bounds.

Experiment [1] has as its system Acinetobacter baumannii. The experiment is described as follows: Antibacterial activity against Acinetobacter baumannii ATCC 19606 using iron-replete M9 minimal media after 15 hrs by broth microdilution assay. It counts as functional, organism-based. Particulars: ATCC 19606 = CIP 70.34 = JCM 6841. The method, boiled down: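 ATCC 19606 grown overnight at 30 °C on LB agar, washed twice in dipyridyl-containing M9/casamino acids medium, then diluted to A600 0.0003 in M9 minimal medium with 0.2% casamino acids plus 200 μM FeCl3. Inhibitors from DMSO at 100 μM final, in triplicate. Controls were tetracycline (100 ng/mL) and 1% DMSO. Incubated at 30 °C, A600 measured at 15 h.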
A general note: Dilution methods test growth across graded concentrations, often in twofold steps.

Experiment [2] deals with Acinetobacter baumannii. Put plainly: Antibacterial activity against Acinetobacter baumannii ATCC 19606 using iron-deficient M9 minimal media after 15 hrs by broth microdilution assay. Particulars: ATCC 19606 = CIP 70.34 = JCM 6841. It counts as functional, organism-based. An outline of the steps:
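ATCC 19606 grown overnight at 30 °C on LB agar, washed twice and resuspended in M9 minimal medium with 0.2% casamino acids and 200 μM dipyridyl. Inoculated at A600 0.0003 in this medium plus 1 μM FeCl3. Inhibitors from DMSO at 100 μM final, in triplicate. Tetracycline (100 ng/mL) and 1% DMSO as controls. Incubated at 30 °C; A600 read at 15 h.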

Experiment [3] in a line: Displacement of Fl-Sal-AMS from Mycobacterium tuberculosis MbtA expressed in Escherichia coli after 30 mins by fluorescence polarization assay. On the technique in general: In fluorescence polarisation assays a small probe gives low polarisation when free and higher when bound to something large.
Experiment [4] can be described thus: Displacement of Fl-Sal-AMS from Acinetobacter baumanni BasE expressed in Escherichia coli after 30 mins by fluorescence polarization assay. The settings on record: read-out: Kd. Also noted: species or system Acinetobacter baumannii.

Turning to `C#Cc1cc(C(=O)O)c2cnn(Cc3ccncc3)c2n1`, the outcome with Acinetobacter baumannii [1] and with Acinetobacter baumannii [2] was inactive. Moreover, the dissociation constant (Kd) turned out to be 18500 nM in experiment [3] and 2040 nM in experiment [4].

Turning to `O=C(O)c1cc(-c2ccccc2)nc2c1cnn2Cc1ccc(O)cc1`, the outcome with Acinetobacter baumannii [1] and in the experiment with Acinetobacter baumannii [2] was inactive. For the same compound, the figures for the Kd in experiment [3] and in experiment [4] were > 100000 nM and 556 nM, respectively.

As to `CN(C)C(=O)c1cc(-c2ccccc2)nc2c1cnn2Cc1ccncc1`, the outcome in the experiment with Acinetobacter baumannii [1] and with Acinetobacter baumannii [2] was inactive. Also, the Kd is > 50000 nM in experiment [3] and 334 nM in experiment [4].

In the case of `O=C(O)c1cc(NCc2ccccc2)nc2c1cnn2Cc1ccncc1`, the result in the experiment with Acinetobacter baumannii [1] and in the experiment with Acinetobacter baumannii [2] was inactive. Also, the values for the equilibrium dissociation constant (Kd) in experiment [3] and in experiment [4] were 6020 nM and 2320 nM, respectively.

For `O=C(O)c1cc(-c2ccccc2)cc2nn(Cc3ccncc3)cc12`, the outcome in the experiment on Acinetobacter baumannii [1] and with Acinetobacter baumannii [2] was inactive. For the same compound, the Kd was determined as 58000 nM in experiment [3] and 66400 nM in experiment [4].

For the compound `O=C(O)c1cc(-c2ccccc2)cc2c1ccn2Cc1ccncc1`, the result in the experiment with Acinetobacter baumannii [1] and in the experiment on Acinetobacter baumannii [2] was inactive. In addition, the dissociation constant (Kd) was found to be 161000 nM in experiment [3] and 52200 nM in experiment [4].

On to `NC(=O)c1cc(-c2ccccc2)nc2c1cnn2Cc1ccncc1`, for which the result in the experiment with Acinetobacter baumannii [1] and in the experiment with Acinetobacter baumannii [2] was inactive. The dissociation constant (Kd) stood at 8570 nM in experiment [3] and 66.8 nM in experiment [4].

As for `O=C(O)c1cc(C#Cc2ccccc2)nc2c1cnn2Cc1ccncc1`, the result in the experiment on Acinetobacter baumannii [1] and with Acinetobacter baumannii [2] was inactive. In addition, the dissociation constant (Kd) was found to be 3000 nM in experiment [3] and 421 nM in experiment [4].

On to `O=C(O)c1cc(-c2cccc3cccnc23)nc2c1cnn2Cc1ccncc1`, for which the result with Acinetobacter baumannii [1] and in the experiment with Acinetobacter baumannii [2] was inactive. Further, the Kd in experiment [3] worked out at 22500 nM; in experiment [4], 776 nM.

Turning to `COc1cc(-c2cc(C(=O)O)c3cnn(Cc4ccncc4)c3n2)ccc1C(=O)O`, the result in the experiment on Acinetobacter baumannii [1] and in the experiment on Acinetobacter baumannii [2] was inactive. For the same compound, the dissociation constant Kd in experiment [3] turned out to be 49900 nM; in experiment [4] it was 1700 nM.

Consider `Cc1csc(-c2cc(C(=O)O)c3cnn(Cc4ccncc4)c3n2)c1`, for which the result in the experiment with Acinetobacter baumannii [1] and in the experiment on Acinetobacter baumannii [2] was inactive. For the same compound, the Kd in experiment [3] was 2540 nM; in experiment [4], 86.9 nM.

As for `O=C(O)c1cc(-c2ccc(O)cc2)nc2c1cnn2Cc1ccncc1`, the result with Acinetobacter baumannii [1] and with Acinetobacter baumannii [2] was inactive. Also, the equilibrium dissociation constant (Kd) amounted to 3700 nM in experiment [3] and 8.85 nM in experiment [4].

On to `CCCCCCCCOc1ccc(-c2cc(C(=O)O)c3cnn(Cc4ccncc4)c3n2)cc1`, for which the result in the experiment on Acinetobacter baumannii [1] and in the experiment with Acinetobacter baumannii [2] was inactive. In addition, the Kd is > 50000 nM in experiment [3] and 191 nM in experiment [4].

As for `CCNC(=O)c1cc(-c2ccccc2)nc2c1cnn2Cc1ccncc1`, the result in the experiment on Acinetobacter baumannii [1] and with Acinetobacter baumannii [2] was inactive. The Kd in experiment [3] is > 50000 nM; in experiment [4], 908 nM.

As for `O=C(O)c1cc(NCCCO)nc2c1cnn2Cc1ccncc1`, the result in the experiment on Acinetobacter baumannii [1] and in the experiment with Acinetobacter baumannii [2] was inactive. The figures for the dissociation constant (Kd) in experiment [3] and in experiment [4] were 97700 nM and 2460 nM, respectively.

As to `CC(=O)Nc1ccc(-c2cc(C(=O)O)c3cnn(Cc4ccncc4)c3n2)cc1`, the result in the experiment with Acinetobacter baumannii [1] and in the experiment on Acinetobacter baumannii [2] was inactive. The results for the dissociation constant (Kd) in experiment [3] and in experiment [4] were 4200 nM and 747 nM, respectively.

Consider `NC(=O)c1ccc(-c2cc(C(=O)O)c3cnn(Cc4ccncc4)c3n2)cc1`, for which the outcome in the experiment on Acinetobacter baumannii [1] and with Acinetobacter baumannii [2] was inactive. The Kd in experiment [3] amounted to 1000 nM; in experiment [4], 288 nM.

Usually Kd stands for a measure of binding affinity in units of concentration.
